Assay results reported in publication PMC6880868 (Cancer cell, 2019).

What was measured:
STAT4 = STAT4 (Homo sapiens, UniProt Q14765); assay: Bio-Layer Interferometry binding, STAT4
Procedure, shortened: (§1)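 Purified recombinant human STAT proteins were biotinylated, then direct binding of the test compound was measured by Bio-Layer Interferometry to give Kd.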

[1] = system: ~5500 proteins quantified in each cell line; assay: Multiplexed quantitative proteomics in cell lines; assay type: cell-based, human; conditions: 10 μM, 2.5 hr, three cell lines, p≤0.05
Procedure, shortened: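 Cells were exposed to test compound, then analysed by multiplexed quantitative proteomics. Significance was assessed by Student's t-test.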

[2] = system: mitochondrial STAT3; complex I and II; assay: Mitochondrial STAT3 and OXPHOS complex I/II enzyme activity; assay type: cell-based; conditions: 24 hours
[3] = system: IKZF1, IKZF3, CK1α, GSPT1; assay: Immunoblotting of CRBN neo-substrates; assay type: cell-based, human; conditions: 24 hr; SD-36 0.5 μM, lenalidomide 1 μM
[4] = target: monomeric and dimeric STAT3 protein (Homo sapiens, UniProt P40763); assay: Native electrophoresis and immunoblotting of STAT3 monomer/dimer; assay type: cell-based; conditions: MOLM-16, 1 μM, within 5 hr
Sequence of monomeric and dimeric STAT3 protein (P40763 whole entry): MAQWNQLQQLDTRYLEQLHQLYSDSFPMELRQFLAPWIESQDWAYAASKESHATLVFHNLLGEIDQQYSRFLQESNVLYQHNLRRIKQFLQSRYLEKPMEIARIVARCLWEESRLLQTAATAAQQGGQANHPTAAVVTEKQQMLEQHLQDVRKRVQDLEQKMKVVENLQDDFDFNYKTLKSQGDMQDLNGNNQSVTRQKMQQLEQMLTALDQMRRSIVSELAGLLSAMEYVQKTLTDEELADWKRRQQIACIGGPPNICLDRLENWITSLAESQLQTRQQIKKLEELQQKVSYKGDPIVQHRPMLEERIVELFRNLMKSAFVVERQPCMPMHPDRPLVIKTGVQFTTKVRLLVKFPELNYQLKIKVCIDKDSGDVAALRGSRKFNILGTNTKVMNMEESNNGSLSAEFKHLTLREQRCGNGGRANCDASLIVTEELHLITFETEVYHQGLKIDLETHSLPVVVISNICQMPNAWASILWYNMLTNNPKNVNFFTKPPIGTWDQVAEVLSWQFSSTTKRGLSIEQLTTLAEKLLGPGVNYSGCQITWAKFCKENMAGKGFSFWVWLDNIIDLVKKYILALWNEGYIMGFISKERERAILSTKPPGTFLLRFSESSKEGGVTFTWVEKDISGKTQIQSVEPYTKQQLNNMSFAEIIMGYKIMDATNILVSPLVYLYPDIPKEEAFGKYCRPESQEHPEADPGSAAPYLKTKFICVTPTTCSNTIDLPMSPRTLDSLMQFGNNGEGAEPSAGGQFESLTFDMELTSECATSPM

[5] = system: c-Myc; STAT3 Y705 phosphorylation; assay: Immunoblotting of c-Myc and pSTAT3; assay type: cell-based, human; conditions: 0.5 μM, 24 hr
Procedure, shortened: (§2)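 Treated cells were lysed in cell lysis buffer, resolved by SDS-PAGE, transferred to PVDF and probed by immunoblotting.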

STAT5A = STAT5A (Homo sapiens, UniProt P42229); assay: Bio-Layer Interferometry binding, STAT5A
Sequence of STAT5A (P42229 136-705): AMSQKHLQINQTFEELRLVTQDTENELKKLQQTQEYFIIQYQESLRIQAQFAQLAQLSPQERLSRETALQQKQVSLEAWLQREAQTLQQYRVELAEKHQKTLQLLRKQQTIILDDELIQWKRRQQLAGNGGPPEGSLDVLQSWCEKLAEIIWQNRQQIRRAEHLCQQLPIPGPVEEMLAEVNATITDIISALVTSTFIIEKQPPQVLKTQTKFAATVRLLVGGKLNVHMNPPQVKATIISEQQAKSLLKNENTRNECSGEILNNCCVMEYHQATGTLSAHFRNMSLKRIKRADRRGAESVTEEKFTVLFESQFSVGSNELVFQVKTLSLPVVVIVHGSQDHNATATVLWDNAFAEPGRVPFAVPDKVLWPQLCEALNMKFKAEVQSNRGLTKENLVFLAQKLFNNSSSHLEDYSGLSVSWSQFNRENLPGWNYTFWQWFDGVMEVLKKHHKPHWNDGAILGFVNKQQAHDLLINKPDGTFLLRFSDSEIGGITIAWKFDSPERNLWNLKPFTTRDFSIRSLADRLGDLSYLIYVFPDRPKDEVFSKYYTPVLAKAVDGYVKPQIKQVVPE
Procedure, shortened: as §1

[6] = system: leukemia and lymphoma cell lines; assay: 4-day CellTiter Glo cell viability assay, leukemia and lymphoma cell line panel; assay type: cell-based, human
[7] = system: transcriptional activity of STAT3; assay: STAT3-luciferase reporter assay; assay type: cell-based, human; conditions: Homo sapiens, MOLM16, 24 h, read-out: IC50, transcriptional activity of STAT3
[8] = target: DNA binding activity of STAT3 (Homo sapiens, UniProt P40763); assay: STAT3 DNA binding activity assay on nuclear extracts; assay type: cell-based; conditions: 1 μM, 8 hr, MOLM-16 and SU-DHL-1
Sequence of DNA binding activity of STAT3 (P40763 whole entry): as the sequence (P40763 whole entry) above
Procedure, shortened: (§3)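 Nuclear extraction: cells were swelled 15 min on ice in hypotonic HEPES pH 7.9/10 mM KCl buffer with DTT and phosphatase/protease inhibitors. NP-40 was added (0.5% final), and nuclei were extracted 15 min at 4°C in 0.4 M NaCl HEPES buffer, then cleared at 5,000 × g. ELISA: 5 μg extract was bound 1 hr at room temperature in TransAM STAT ELISA wells. Wells then received STAT antibody (1:1000, 1 hr), HRP secondary (1 hr) and colour development.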

[9] = Body weight and signs of toxicity in efficacy experiments; assay type: in vivo, mice; conditions: all efficacy experiments
Procedure, shortened: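 Animal weights and signs of toxicity were recorded 2–3 times per week in NOD/SCID female mice with subcutaneous xenografts. Mice received test compound or vehicle (10% PEG400 + 90% PBS) on the indicated schedules.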

[10] = system: SU-DHL-1 and SUP-M2 cells; assay: Annexin V apoptosis assay; assay type: cell-based, human; conditions: 48 hr
Procedure, shortened: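 Cells collected at the end of treatment, washed in cold PBS, stained with an Annexin V-FLUOS kit per the maker's protocol, and analysed by flow cytometry.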

STAT1 = STAT1 (Homo sapiens, UniProt P42224); assay: Bio-Layer Interferometry binding, STAT1
Sequence of STAT1 (P42224 132-713): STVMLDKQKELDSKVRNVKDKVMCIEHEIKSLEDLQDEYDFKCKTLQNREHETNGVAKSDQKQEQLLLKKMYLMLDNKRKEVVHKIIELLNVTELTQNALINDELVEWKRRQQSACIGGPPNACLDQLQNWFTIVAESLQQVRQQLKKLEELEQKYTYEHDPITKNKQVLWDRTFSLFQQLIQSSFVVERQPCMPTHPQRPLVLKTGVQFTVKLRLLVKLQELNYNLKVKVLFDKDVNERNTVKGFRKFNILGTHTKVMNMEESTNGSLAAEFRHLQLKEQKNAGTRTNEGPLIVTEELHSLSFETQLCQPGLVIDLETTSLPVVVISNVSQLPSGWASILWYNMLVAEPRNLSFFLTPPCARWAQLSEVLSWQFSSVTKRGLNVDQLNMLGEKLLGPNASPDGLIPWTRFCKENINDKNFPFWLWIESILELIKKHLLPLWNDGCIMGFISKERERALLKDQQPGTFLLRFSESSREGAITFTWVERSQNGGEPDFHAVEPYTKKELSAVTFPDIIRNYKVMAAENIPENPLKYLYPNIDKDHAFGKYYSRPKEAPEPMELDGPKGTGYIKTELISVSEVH
Procedure, shortened: as §1

STAT5B = STAT5B (Homo sapiens, UniProt P51692); assay: Bio-Layer Interferometry binding, STAT5B
Sequence of STAT5B (P51692 138-710): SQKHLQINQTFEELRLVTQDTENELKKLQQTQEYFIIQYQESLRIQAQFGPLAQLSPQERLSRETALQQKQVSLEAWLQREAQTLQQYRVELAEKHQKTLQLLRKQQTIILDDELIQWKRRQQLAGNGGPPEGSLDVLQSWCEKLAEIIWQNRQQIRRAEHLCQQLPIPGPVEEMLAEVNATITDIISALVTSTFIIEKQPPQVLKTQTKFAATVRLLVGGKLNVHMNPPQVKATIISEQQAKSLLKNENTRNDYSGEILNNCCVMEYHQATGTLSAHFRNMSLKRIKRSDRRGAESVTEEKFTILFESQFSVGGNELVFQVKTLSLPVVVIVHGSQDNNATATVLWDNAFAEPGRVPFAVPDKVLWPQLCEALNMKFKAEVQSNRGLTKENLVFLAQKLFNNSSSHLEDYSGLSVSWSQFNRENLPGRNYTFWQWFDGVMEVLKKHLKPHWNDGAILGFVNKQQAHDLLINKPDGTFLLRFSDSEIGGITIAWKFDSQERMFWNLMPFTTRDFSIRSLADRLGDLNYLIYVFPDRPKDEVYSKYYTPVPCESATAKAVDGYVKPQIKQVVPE
Procedure, shortened: as §1

[11] = system: DNA binding activities of STAT1, STAT5A or STAT5B; assay: STAT1, STAT5A, STAT5B DNA binding activity assay; assay type: cell-based, human; conditions: MOLM-16
Procedure, shortened: as §3

STAT3 [12] = target: T1, STAT3 (Homo sapiens, UniProt P40763); assay: Pharmacodynamics: STAT3 protein in xenograft tumors; assay type: in vivo, NOD/SCID mice bearing human xenograft tumors
Target sequence in this assay (P40763 whole entry): as the sequence (P40763 whole entry) above

STAT3 target genes = assay: qRT-PCR of STAT3 target genes in MOLM-16 cells; assay type: cell-based, human; conditions: MOLM-16, 1 μM, 8 hr
[13] = system: STAT1, STAT4 and other STATs; assay: Degradation of other STAT proteins in cells; assay type: cell-based, human
Procedure, shortened: as §2

STAT3 [14] = target: T1, STAT3; assay: Bio-Layer Interferometry binding, STAT3
Procedure, shortened: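 Recombinant human STAT3 was biotinylated and binding measured by Bio-Layer Interferometry for Kd. Selectivity was taken from Kd values against other STATs.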
Target sequence in this assay (P40763 127-688): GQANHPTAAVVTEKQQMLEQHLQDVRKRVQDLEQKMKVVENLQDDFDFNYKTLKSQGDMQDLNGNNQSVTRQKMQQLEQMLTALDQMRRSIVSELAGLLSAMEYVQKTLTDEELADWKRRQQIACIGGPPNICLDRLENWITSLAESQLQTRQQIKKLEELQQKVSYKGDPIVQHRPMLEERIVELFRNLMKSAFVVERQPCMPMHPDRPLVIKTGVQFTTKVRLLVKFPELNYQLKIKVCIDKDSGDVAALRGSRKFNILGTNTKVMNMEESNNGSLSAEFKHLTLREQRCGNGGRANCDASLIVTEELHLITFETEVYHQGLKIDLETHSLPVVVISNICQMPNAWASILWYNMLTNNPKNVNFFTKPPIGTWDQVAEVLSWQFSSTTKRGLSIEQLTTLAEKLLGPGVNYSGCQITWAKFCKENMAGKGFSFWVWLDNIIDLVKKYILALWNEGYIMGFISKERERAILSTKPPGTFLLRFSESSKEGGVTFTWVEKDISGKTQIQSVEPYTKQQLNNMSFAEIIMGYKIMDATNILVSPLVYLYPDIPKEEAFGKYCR

Sequence of STAT4 (Q14765 133-705): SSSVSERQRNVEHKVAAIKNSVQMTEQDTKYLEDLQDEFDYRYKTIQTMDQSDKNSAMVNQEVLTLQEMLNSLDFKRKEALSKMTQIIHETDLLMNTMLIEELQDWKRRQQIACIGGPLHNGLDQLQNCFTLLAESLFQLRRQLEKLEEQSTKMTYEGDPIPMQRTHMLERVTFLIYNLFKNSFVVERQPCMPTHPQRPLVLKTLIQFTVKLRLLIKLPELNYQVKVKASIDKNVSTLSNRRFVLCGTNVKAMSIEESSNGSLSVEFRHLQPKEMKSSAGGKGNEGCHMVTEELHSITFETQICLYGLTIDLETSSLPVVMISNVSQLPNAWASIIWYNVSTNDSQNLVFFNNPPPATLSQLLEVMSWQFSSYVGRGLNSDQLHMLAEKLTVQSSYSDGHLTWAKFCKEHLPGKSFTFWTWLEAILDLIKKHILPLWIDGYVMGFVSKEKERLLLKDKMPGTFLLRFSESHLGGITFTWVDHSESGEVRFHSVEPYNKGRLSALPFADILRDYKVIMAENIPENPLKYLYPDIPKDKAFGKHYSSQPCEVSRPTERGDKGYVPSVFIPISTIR

## NC(=O)CC[C@H](NC(=O)[C@@H]1CC[C@@H]2CCN(C(=O)CCCCCC#Cc3cccc4c3CN(C3CCC(=O)NC3=O)C4=O)C[C@H](NC(=O)c3cc4cc(C(F)(F)P(=O)(O)O)ccc4[nH]3)C(=O)N21)C(=O)NC(c1ccccc1)c1ccccc1 (stereo partly drawn) [SD-36, ((2-(((5S,8S,10aR)-8-(((S)-5-amino-1-(benzhydrylamino)-1,5-dioxopentan-2-yl)carbamoyl)-3-(8-(2-(2,6-dioxopiperidin-3-yl)-1-oxoisoindolin-4-yl)oct-7-ynoyl)-6-oxodecahydropyrrolo[1,2-a][1,5]diazocin-5-yl)carbamoyl)-1H-indol-5-yl)difluoromethyl)phosphonic acid]
STAT4
  Kd: 1 to 2 µM
[1]
  proteome-wide selectivity: STAT3 was the only protein whose level was significantly decreased by ≥2-fold
[2]
  effect on complex I and II activity: did not have a substantial effect
  mitochondrial STAT3: effectively depleted
[3]
  levels of IKZF1, IKZF3 and CK1α: very modest effect
  protein levels of GSPT1: not affected
[4]
  monomeric and dimeric STAT3 protein: completely depletes
[5]
  expression of c-Myc: reduced
STAT5A
  Kd: ~5 µM
[6]; 9 AML cell lines
  AML cell lines with strong growth-inhibitory activity: 1 of 9
[6]; 9 lymphoma cell lines
  lymphoma cell lines with potent activity: 5 of 9
[7]
  IC50: 0.01 µM
[8]
  DNA binding activity of STAT3: abolishes
[9]
  weight loss or other signs of toxicity: no significant weight loss
[10]
  apoptosis: strong apoptotic cell death
STAT1
  Kd: 1 to 2 µM
STAT5B
  Kd: > 10 µM
[11]
  DNA binding activities of STAT1, STAT5A or STAT5B: no significant effect
STAT3 [12]; 4 days after a single dose
  STAT3 protein level in MOLM-16 tumors, of controls: < 50%
STAT3 [12]; single dose, 6 hr
  depletion of STAT3 protein in MOLM-16 and SU-DHL-1 tumors: near-complete depletion
STAT3 [12]; single dose, MOLM-16 and SU-DHL-1 tumors
  persistence of near-complete STAT3 depletion: > 24 h
STAT3 [12]; single i.v. dose
  duration of reduced STAT3 protein level: > 4 days
STAT3 [12]; single i.v. dose 25 mg/kg, 1 hr
  STAT3 protein depleted in MOLM-16 tumors: > 80%
STAT3 target genes
  expression of a set of STAT3 target genes: significantly down-regulated
[13]; MOLM-16 and SU-DHL-1 cells
  effect on other STATs: without effect on other STATs
[13]; human PBMCs, 24 hr
  degradation of STAT1, STAT4 and other STATs: failed to degrade
STAT3 [14]
  Kd: ~0.05 µM
STAT3 [14]; BLI Kd
  binding selectivity for STAT3 over STAT1 and STAT4: approximately 20 fold
